Reference: ChEMBL document CHEMBL2062417, “Biotinylated quercetin as an intrinsic photoaffinity proteomics probe for the identification of quercetin target proteins” (Bioorg Med Chem, 2011)
The source made the active and inactive calls.

What was measured:
[1] = molecular target: Eukaryotic translation initiation factor 3 subunit F (Homo sapiens) (UniProt O00303); assay: Binding affinity to EIF3F in human Jurkat cells at 150 uM followed by UV irradiation for 30 mins with Wood's glass filtered medium pressure mercury arc light after cell lysis measured after denaturing wash by SDS-PAGE based pull down assay
Procedure, shortened: (§1)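 Jurkat cells were grown in RPMI with 10% FBS (about 15×10^6 cells) and treated 2 h with 150 μM BioQ in 3% aqueous DMSO. They were heat-shocked at 43 °C for 30 min, recovered 1 h at 37 °C, and UV-irradiated (320–400 nm, peak 365 nm, 30 min, 4 °C) before or after sonication lysis. Streptavidin-agarose capture ran 1 h. Beads were washed ≥3× with lysis buffer or 2% SDS Tris pH 7.4, boiled, run on 12% SDS-PAGE and silver-stained.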

[2] = molecular target: Casein kinase II subunit alpha (Homo sapiens) (UniProt P68400); assay: Binding affinity to CK2alpha at 150 uM followed by UV irradiation for 30 mins with Wood's glass filtered medium pressure mercury arc light by SDS-PAGE based pull down assay
Procedure, shortened: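 CK2 (17.5–70 nM) was mixed with 150 μM BioQ in 400 μL 10 mM PBS pH 7.2 with protease inhibitors, with or without 10 mM MgCl2 and 2 μM ATP. Samples were irradiated 30 min on ice (320–400 nm, peak 365 nm) or left unirradiated. Capture was on streptavidin agarose for 1 h, with washes in lysis buffer or 2% SDS Tris buffer, then boiling, SDS-PAGE and silver staining.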

[3] = molecular target: T1, Splicing factor 3B subunit 3 (Homo sapiens) (UniProt Q15393); assay: Binding affinity to SF3B3 in human Jurkat cells at 150 uM followed by UV irradiation for 30 mins with Wood's glass filtered medium pressure mercury arc light prior to cell lysis measured after denaturing wash by SDS-PAGE based pull down assay; procedure, shortened: as §1
T1 sequence (whole entry): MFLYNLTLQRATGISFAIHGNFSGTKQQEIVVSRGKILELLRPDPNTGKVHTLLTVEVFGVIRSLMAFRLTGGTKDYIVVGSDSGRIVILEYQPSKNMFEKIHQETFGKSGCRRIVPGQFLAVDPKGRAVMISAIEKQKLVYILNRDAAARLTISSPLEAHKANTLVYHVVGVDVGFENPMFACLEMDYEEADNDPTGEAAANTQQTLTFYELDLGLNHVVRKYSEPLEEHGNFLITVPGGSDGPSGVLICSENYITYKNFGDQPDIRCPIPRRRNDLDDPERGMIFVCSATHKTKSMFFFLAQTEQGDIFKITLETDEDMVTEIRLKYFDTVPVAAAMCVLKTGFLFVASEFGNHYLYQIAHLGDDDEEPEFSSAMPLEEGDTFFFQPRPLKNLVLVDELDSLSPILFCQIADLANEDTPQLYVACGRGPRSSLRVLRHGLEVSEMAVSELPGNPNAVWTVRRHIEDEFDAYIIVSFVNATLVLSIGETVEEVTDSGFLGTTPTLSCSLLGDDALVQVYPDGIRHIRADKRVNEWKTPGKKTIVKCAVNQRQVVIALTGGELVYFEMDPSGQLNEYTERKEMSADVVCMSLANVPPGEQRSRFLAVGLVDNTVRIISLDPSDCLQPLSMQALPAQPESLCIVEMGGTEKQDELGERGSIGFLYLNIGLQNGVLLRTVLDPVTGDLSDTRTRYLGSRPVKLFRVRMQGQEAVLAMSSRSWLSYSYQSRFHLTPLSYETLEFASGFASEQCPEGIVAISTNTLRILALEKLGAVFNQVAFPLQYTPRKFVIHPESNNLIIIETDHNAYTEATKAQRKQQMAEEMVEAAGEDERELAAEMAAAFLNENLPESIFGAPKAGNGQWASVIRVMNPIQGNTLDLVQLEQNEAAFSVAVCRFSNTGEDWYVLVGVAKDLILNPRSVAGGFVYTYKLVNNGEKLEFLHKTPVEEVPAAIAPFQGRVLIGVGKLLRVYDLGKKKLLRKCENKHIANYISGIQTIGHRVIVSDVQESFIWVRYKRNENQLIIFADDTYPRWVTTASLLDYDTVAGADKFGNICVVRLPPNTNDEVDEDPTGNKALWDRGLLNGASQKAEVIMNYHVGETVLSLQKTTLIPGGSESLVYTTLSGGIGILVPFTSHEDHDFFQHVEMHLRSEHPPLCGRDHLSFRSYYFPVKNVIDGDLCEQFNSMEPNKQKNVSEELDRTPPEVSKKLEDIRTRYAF

[4] = molecular target: T2, Ubiquitin-like modifier-activating enzyme 1 (Homo sapiens) (UniProt P22314); assay: Binding affinity to UBA1 in human Jurkat cells at 150 uM followed by UV irradiation for 30 mins with Wood's glass filtered medium pressure mercury arc light prior to cell lysis measured after denaturing wash by SDS-PAGE based pull down assay; procedure, shortened: as §1
T2 sequence (whole entry): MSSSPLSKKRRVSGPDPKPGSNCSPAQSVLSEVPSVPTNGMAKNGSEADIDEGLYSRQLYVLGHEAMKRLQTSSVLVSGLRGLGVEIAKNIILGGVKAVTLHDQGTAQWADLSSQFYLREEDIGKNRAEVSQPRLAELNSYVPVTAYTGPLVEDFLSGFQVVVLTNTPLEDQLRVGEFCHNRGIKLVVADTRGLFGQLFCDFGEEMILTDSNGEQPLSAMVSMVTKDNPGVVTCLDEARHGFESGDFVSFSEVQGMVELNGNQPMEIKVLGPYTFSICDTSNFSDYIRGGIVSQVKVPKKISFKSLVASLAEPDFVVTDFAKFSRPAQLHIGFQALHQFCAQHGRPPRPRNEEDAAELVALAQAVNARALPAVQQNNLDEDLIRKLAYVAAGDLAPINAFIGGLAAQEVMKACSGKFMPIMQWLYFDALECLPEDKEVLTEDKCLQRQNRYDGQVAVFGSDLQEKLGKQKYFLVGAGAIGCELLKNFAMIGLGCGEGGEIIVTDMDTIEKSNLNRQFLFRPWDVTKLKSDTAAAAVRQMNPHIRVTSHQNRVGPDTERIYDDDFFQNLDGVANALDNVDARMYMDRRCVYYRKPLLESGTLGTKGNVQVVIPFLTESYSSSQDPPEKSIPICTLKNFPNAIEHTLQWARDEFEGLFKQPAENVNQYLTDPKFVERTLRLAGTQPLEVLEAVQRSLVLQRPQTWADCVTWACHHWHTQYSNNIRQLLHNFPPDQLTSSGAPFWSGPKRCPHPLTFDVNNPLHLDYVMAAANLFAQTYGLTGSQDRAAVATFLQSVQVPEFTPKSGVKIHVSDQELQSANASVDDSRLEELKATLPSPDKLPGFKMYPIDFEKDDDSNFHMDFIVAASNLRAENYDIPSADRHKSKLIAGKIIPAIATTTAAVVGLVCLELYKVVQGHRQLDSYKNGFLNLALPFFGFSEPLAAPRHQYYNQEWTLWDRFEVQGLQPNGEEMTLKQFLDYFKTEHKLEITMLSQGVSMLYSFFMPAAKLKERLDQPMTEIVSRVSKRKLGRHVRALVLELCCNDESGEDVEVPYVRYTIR

Measured: Activity

Chain of Eukaryotic translation initiation factor 3 subunit F (Homo sapiens) (O00303 whole entry): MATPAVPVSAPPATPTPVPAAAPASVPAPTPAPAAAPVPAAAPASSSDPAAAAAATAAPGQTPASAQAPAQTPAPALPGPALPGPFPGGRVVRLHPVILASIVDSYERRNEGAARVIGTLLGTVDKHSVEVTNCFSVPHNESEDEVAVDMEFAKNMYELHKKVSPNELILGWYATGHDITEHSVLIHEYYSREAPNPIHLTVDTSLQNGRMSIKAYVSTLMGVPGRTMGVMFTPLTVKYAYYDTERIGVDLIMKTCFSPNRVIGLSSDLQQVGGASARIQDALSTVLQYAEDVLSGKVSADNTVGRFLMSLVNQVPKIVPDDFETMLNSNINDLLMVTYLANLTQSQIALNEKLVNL
Chain of Casein kinase II subunit alpha (Homo sapiens) (P68400 whole entry, looked up): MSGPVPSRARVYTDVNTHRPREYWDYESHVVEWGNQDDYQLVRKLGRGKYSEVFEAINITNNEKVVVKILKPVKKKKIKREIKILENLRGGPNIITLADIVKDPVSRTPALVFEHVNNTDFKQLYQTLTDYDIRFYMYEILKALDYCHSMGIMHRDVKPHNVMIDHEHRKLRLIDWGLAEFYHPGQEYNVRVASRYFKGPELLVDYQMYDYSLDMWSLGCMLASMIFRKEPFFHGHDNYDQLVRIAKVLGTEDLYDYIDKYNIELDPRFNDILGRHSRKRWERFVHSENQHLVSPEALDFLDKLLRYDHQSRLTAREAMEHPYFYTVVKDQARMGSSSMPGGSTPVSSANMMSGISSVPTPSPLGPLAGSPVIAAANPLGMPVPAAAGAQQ

O=C(CCCC[C@@H]1SC[C@@H]2NC(=O)N[C@@H]21)NCCOCCOCCNC(=O)COc1cc(O)c2c(=O)c(O)c(-c3ccc(O)c(O)c3)oc2c1
active: all assays above
